Measured values from ChEMBL document CHEMBL3120154, “2-[N-Alkyl(R-phenyl)-aminomethyl]-3-phenyl-7-trifluoromethylquinoxalines as anticancer agents inhibitors of folate enzymes” (Eur J Med Chem, 2014).

Key:
Assay type in all cases: functional
COLO 205 = assay: Cytotoxicity against human COLO205 cells at 10^-6 M after 48 hrs by SRB assay; conditions: COLO 205, 48 h, read-out: GI
Summary of the method: (§1)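 Run by NCI on its 60-line human tumor cell panel, after a three-cell-line prescreen. Cells were exposed to drug for 48 h over a 5-log range: 100, 10, 1, 0.1 and 0.01 micromolar. Growth was estimated by sulforhodamine B (SRB) protein staining. Percent growth inhibition (I%) was recorded at each concentration relative to untreated control cells.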

T47D = assay: Cytotoxicity against human T47D cells at 10^-5 M after 48 hrs by SRB assay; conditions: read-out: GI
HT-29 [1] = assay: Cytotoxicity against human HT-29 cells at 10^-5 M after 48 hrs by SRB assay; conditions: HT-29, 48 h, read-out: GI; summary of the method: as §1
[2] = Cytotoxicity against human OVCAR5 cells at 10^-5 M after 48 hrs by SRB assay; conditions: OVCAR-5, 48 h, read-out: GI
Summary of the method: (§2)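 Second-stage screen in the 60-cell-line human tumor panel at NCI, over a 5-log range (100, 10, 1, 0.1, 0.01 micromolar). Cells were exposed to drug for 48 h and growth was estimated with a sulforhodamine B protein stain. The value is percent growth inhibition at each concentration.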

OVCAR-8 [3] = assay: Cytotoxicity against human OVCAR8 cells at 10^-6 M after 48 hrs by SRB assay; conditions: OVCAR-8, 48 h, read-out: GI; summary of the method: as §2
SN12C = assay: Cytotoxicity against human SN12C cells at 10^-6 M after 48 hrs by SRB assay; conditions: read-out: GI
OVCAR-8 [4] = assay: Cytotoxicity against human OVCAR8 cells at 10^-5 M after 48 hrs by SRB assay; conditions: OVCAR-8, 48 h, read-out: GI; summary of the method: as §2
[5] = Cytotoxicity against human Hs578T cells at 10^-6 M after 48 hrs by SRB assay; conditions: Hs-578T, read-out: GI; summary of the method: as §1
HCT-116 = assay: Cytotoxicity against human HCT116 cells at 10^-5 M after 48 hrs by SRB assay; conditions: HCT-116, 48 h, read-out: GI; summary of the method: as §1
HCT-15 = assay: Cytotoxicity against human HCT15 cells at 10^-5 M after 48 hrs by SRB assay; conditions: HCT-15, 48 h, read-out: GI; summary of the method: as §1
786-0 = assay: Cytotoxicity against human 786-0 cells at 10^-6 M after 48 hrs by SRB assay; conditions: 786-0, 48 h, read-out: GI; summary of the method: as §1
[6] = Cytotoxicity against human EKVX cells at 10^-6 M after 48 hrs by SRB assay; conditions: read-out: GI; summary of the method: as §1
NCI-H460 = assay: Cytotoxicity against human NCI-H460 cells at 10^-6 M after 48 hrs by SRB assay; conditions: NCI-H460, 48 h, read-out: GI
Summary of the method: (§3)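 Run in the NCI 60-cell-line screen after a three-line prescreen. Cells got a 48 h drug exposure; viability/growth was estimated with the sulforhodamine B protein assay. Growth inhibition (I%) was recorded at 100, 10, 1, 0.1 and 0.01 micromolar. Percent growth is relative to untreated control cells, and negative values indicate cell kill.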

NCI-H522 = assay: Cytotoxicity against human NCI-H522 cells at 10^-6 M after 48 hrs by SRB assay; conditions: NCI-H522, 48 h, read-out: GI; summary of the method: as §3
OVCAR-3 = assay: Cytotoxicity against human OVCAR3 cells at 10^-5 M after 48 hrs by SRB assay; conditions: OVCAR-3, 48 h, read-out: GI; summary of the method: as §3
HT-29 [7] = assay: Cytotoxicity against human HT-29 cells at 10^-6 M after 48 hrs by SRB assay; conditions: HT-29, 48 h, read-out: GI; summary of the method: as §1
SF-268 = assay: Cytotoxicity against human SF268 cells at 10^-5 M after 48 hrs by SRB assay; conditions: SF-268, 48 h, read-out: GI; summary of the method: as §2
CAKI-1 [8] = assay: Cytotoxicity against human Caki1 cells at 10^-6 M after 48 hrs by SRB assay; conditions: CAKI-1, 48 h, read-out: GI; summary of the method: as §1
UACC-62 = assay: Cytotoxicity against human UACC62 cells at 10^-5 M after 48 hrs by SRB assay; conditions: UACC-62, 48 h, read-out: GI
TK-10 [9] = assay: Cytotoxicity against human TK10 cells at 10^-5 M after 48 hrs by SRB assay; conditions: TK-10, 48 h, read-out: GI
SW-620 = assay: Cytotoxicity against human SW620 cells at 10^-5 M after 48 hrs by SRB assay; conditions: SW-620, 48 h, read-out: GI
NCI/ADR-RES [10] = assay: Cytotoxicity against human NCI/ADR-RES cells at 10^-5 M after 48 hrs by SRB assay; conditions: read-out: GI; summary of the method: as §3
MOLT-4 = assay: Cytotoxicity against human MOLT4 cells at 10^-6 M after 48 hrs by SRB assay; conditions: MOLT-4, 48 h, read-out: GI; summary of the method: as §3
M14 = assay: Cytotoxicity against human M14 cells at 10^-6 M after 48 hrs by SRB assay; conditions: M14, 48 h, read-out: GI; summary of the method: as §3
NCI/ADR-RES [11] = assay: Cytotoxicity against human NCI/ADR-RES cells at 10^-6 M after 48 hrs by SRB assay; conditions: read-out: GI; summary of the method: as §3
TK-10 [12] = assay: Cytotoxicity against human TK10 cells at 10^-6 M after 48 hrs by SRB assay; conditions: TK-10, 48 h, read-out: GI
U-251 = assay: Cytotoxicity against human U251 cells at 10^-6 M after 48 hrs by SRB assay; conditions: U-251, 48 h, read-out: GI
A498 = assay: Cytotoxicity against human A498 cells at 10^-5 M after 48 hrs by SRB assay; conditions: A498, 48 h, read-out: GI; summary of the method: as §1
SNB-19 = assay: Cytotoxicity against human SNB19 cells at 10^-5 M after 48 hrs by SRB assay; conditions: SNB-19, 48 h, read-out: GI
[13] = Cytotoxicity against human OVCAR4 cells at 10^-6 M after 48 hrs by SRB assay; conditions: OVCAR-4, 48 h, read-out: GI; summary of the method: as §2
SK-MEL-28 = assay: Cytotoxicity against human SK-MEL-28 cells at 10^-6 M after 48 hrs by SRB assay; conditions: SK-MEL-28, 48 h, read-out: GI; summary of the method: as §2
IGROV-1 = assay: Cytotoxicity against human IGROV1 cells at 10^-5 M after 48 hrs by SRB assay; conditions: IGROV-1, 48 h, read-out: GI; summary of the method: as §3
ACHN = assay: Cytotoxicity against human ACHN cells at 10^-6 M after 48 hrs by SRB assay; conditions: read-out: GI; summary of the method: as §1
SK-MEL-2 = assay: Cytotoxicity against human SK-MEL-2 cells at 10^-5 M after 48 hrs by SRB assay; conditions: SK-MEL-2, 48 h, read-out: GI; summary of the method: as §2
RPMI-8226 = assay: Cytotoxicity against human RPMI8226 cells at 10^-5 M after 48 hrs by SRB assay; conditions: RPMI-8226, 48 h, read-out: GI; summary of the method: as §2
HOP-62 = assay: Cytotoxicity against human HOP62 cells at 10^-5 M after 48 hrs by SRB assay; conditions: HOP-62, 48 h, read-out: GI; summary of the method: as §1
CAKI-1 [14] = assay: Cytotoxicity against human Caki1 cells at 10^-5 M after 48 hrs by SRB assay; conditions: CAKI-1, 48 h, read-out: GI; summary of the method: as §1
DU-145 = assay: Cytotoxicity against human DU145 cells at 10^-6 M after 48 hrs by SRB assay; conditions: DU-145, 48 h, read-out: GI; summary of the method: as §1

Row | SMILES | inhibition of growth at 1 µM (COLO 205) | inhibition of growth at 10 µM (T47D) | inhibition of growth at 10 µM (HT-29 [1]) | inhibition of growth at 10 µM [2] | inhibition of growth at 1 µM (OVCAR-8 [3]) | inhibition of growth at 1 µM (SN12C) | inhibition of growth at 10 µM (OVCAR-8 [4]) | inhibition of growth at 1 µM [5] | inhibition of growth at 10 µM (HCT-116) | inhibition of growth at 10 µM (HCT-15) | inhibition of growth at 1 µM (786-0) | inhibition of growth at 1 µM [6] | inhibition of growth at 1 µM (NCI-H460) | inhibition of growth at 1 µM (NCI-H522) | inhibition of growth at 10 µM (OVCAR-3) | inhibition of growth at 1 µM (HT-29 [7]) | inhibition of growth at 10 µM (SF-268) | inhibition of growth at 1 µM (CAKI-1 [8]) | inhibition of growth at 10 µM (UACC-62) | inhibition of growth at 10 µM (TK-10 [9]) | further results
1 | CCN(Cc1nc2cc(C(F)(F)F)ccc2nc1-c1ccccc1)c1ccc(OC)c(OC)c1 | < 40% | 24% | 40% | < 40% | 45% | < 40% | 72% | < 40% | 43% | 17% | < 40% | < 40% | < 40% | < 40% | 31% | < 40% | 15% | 19% | 24% | < 40% | inhibition of growth at 10 µM (SW-620): 18%; inhibition of growth at 10 µM (NCI/ADR-RES [10]): 21%; inhibition of growth at 1 µM (MOLT-4): < 40%; inhibition of growth at 1 µM (M14): < 40%; inhibition of growth at 1 µM (NCI/ADR-RES [11]): < 40%; inhibition of growth at 1 µM (TK-10 [12]): < 40%; inhibition of growth at 1 µM (U-251): < 40%; inhibition of growth at 10 µM (A498): 63%; inhibition of growth at 10 µM (SNB-19): < 40%; inhibition of growth at 1 µM [13]: < 40%; inhibition of growth at 1 µM (SK-MEL-28): < 40%; inhibition of growth at 10 µM (IGROV-1): 13%; inhibition of growth at 1 µM (ACHN): < 40%; inhibition of growth at 10 µM (SK-MEL-2): 15%; inhibition of growth at 10 µM (RPMI-8226): 97%; inhibition of growth at 10 µM (HOP-62): 18%; inhibition of growth at 10 µM (CAKI-1 [14]): 29%; inhibition of growth at 1 µM (DU-145): < 40%
2 | C#CCN(Cc1nc2cc(C(F)(F)F)ccc2nc1-c1ccccc1)c1ccc(C)cc1 | 108% | 78% | 99% | 71% | < 40% | < 40% | 62% | < 40% | 79% | 110% | < 40% | < 40% | 62% | 49% | 125% | < 40% | 50% | < 40% | 91% | 54% | inhibition of growth at 10 µM (SW-620): 82%; inhibition of growth at 10 µM (NCI/ADR-RES [10]): 113%; inhibition of growth at 1 µM (MOLT-4): 67%; inhibition of growth at 1 µM (M14): 54%; inhibition of growth at 1 µM (NCI/ADR-RES [11]): 109%; inhibition of growth at 1 µM (TK-10 [12]): < 40%; inhibition of growth at 1 µM (U-251): < 40%; inhibition of growth at 10 µM (A498): 116%; inhibition of growth at 10 µM (SNB-19): 92%; inhibition of growth at 1 µM [13]: < 40%; inhibition of growth at 1 µM (SK-MEL-28): < 40%; inhibition of growth at 10 µM (IGROV-1): 63%; inhibition of growth at 1 µM (ACHN): < 40%; inhibition of growth at 10 µM (SK-MEL-2): 72%; inhibition of growth at 10 µM (RPMI-8226): < 40%; inhibition of growth at 10 µM (HOP-62): 71%; inhibition of growth at 10 µM (CAKI-1 [14]): 82%; inhibition of growth at 1 µM (DU-145): < 40%
